Data on 54 variants can be found in the RNAGym collection of RNA variant scans (doi:10.1101/gad.245936.114).

This sample holds only a part of the variants without activity. Where only a bound is given, the exact number is not on record here.

B1: tRNA (parent)
chain: CUCUCGGUAGCCAAGUUGGUUUAAGGCGCAAGACUUUAAUUUAUCACUACGAAAUCUUGAGAUCGGGCGUUCGACUCGCCCCCGGGAGAUUUUUUCCUCGAGCAA

The series covers variants of B1. Kind of series: nonsense suppression (GFP-seq) (ratio to wild type); higher = more function; SUP4oc tRNA, yeast GFP reporter sort-seq. Put shortly:
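Each variant's nonsense suppression (GFPSEQ) is a cell-share-weighted bin median GFP/RFP relative to the unmutated parent tRNA. Yeast with genome-integrated tRNA variants from a ~3% random-mutation library, a galactose-driven GFP ochre reporter and RFP were grown in raffinose/galactose medium with 80 mg/L adenine, then sorted into GFP/RFP bins for Illumina sequencing. Variants needed ≥100 reads and ≥30 cells.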
Turning to CUCUCGGUAGCUCAGUUGGAUUAAGGCGCAAGACUUUAAUUUAUCACUACGAAAUCUUGAGAUCGGGCGUUCGACUCGCCCCCGGGAGAUUUUUUCCUCGAGCAA, the nonsense suppression was at most 0.026.
The same measure for CUCUCGGUAGCUAAGUUGGUUUAAGGUGCAAGACUUUAAUUUAUCACUACGAAAUCUUGACAUCGGGCGUUCGACUCGCCCCCGGGAGAUUUUUUCCUCGAGCAA: at most 0.026; for CUCUCGGUAGCAAAGUUGGUUUAAGGCGCAAGGCUUUAAUUUAUCACUACGAAAUCUUGAGAUCGGUCGUUCGACUCGCCCCCGGGAGAUUUUUUCCUCGAGCAA: at most 0.026; for CUCUCGGUAGCUAAGUUGGUUUAAGGCGCAAGCCUUUAAUUUAUCACUACGAAAUCUUGAGAUCGGGCGUUCGACUCGCGCCCGGGAGAUUUUUUCCUCGAGCAA: at most 0.026.
As for CUCUCGGUAGCGAAGUUGGUUUAAGGCGCAAGUCUUUAAUUUAUCACUACGAAACCUUGAGAUCGGGCGUUAAACCCGCCCCCGGGAGAUUUUUUCCUCGAGCAA, the nonsense suppression was at most 0.026.
The same measure for CUCUCGGUAGCAAAGUUGGUUUAACGCGCAAGACUUUAAUUUAUCACUACGAAAUCUUGAGAUCGGGGGUUCGACUCGCCCCCGGGAGAUUUUUUCCUCGAGCAA: at most 0.026; for CUCUCGGUAGCGAAGUUGGUAUAAGGCGCAAGACUUUAAUUUAUCACUACGAAAUCUUUAGAUCGGGCGUUCGACUCGCCCCCGGGAGAUUUUUUCCUCGAGCAA: at most 0.026.
As to CUCUCGGUAGCGAGGUUGGUUUAAGGCGCAAGGCUUUAAUUUAUCACUACGAAAUCUUGAGAUCGGGCGUUCGACUCGCCCCCGGGAGAUUUUUUCCUCGAGCAA, the nonsense suppression was at most 0.026.
The figure for CUCUCGGUAGCUGAGUUGGUAUAAGGCGCAAGACUUUAAUUUAUCACUACGAAAUCUUGAGAUCGGGCGUUCGACUCGCCCCCGGGAGAUUUUUUCCUCGAGCAA is 0.0262; for CUCUCGGUAGCUAAGUUGGUUUCAGGCGCAAGACUUUAAUUUAUCACUACGAAAUCUUGAGAUCGGGCGCUCGACUCGCCCCCGGGAGAUUUUUUCCUCGAGCAA it is at most 0.026.
As for CUCUCGGUAGCGAAGUUGGUUUAAGGCGCAAGACUUUAAUUUAUCACUACGAAGUCGUGUGAUCGGGCGUUCGACUUGCCCCCGGGAGAUUUUUUCCUCGAGCAA, the nonsense suppression was at most 0.026.
Take CUCUCGGUAGCAAAGUUGGUUUAAGGCGCAAGACUUUAAUUUAUCACUACGAAAUCUUGACAUCGCGCGUUCGACUCGCCCCCGGGAGAUUUUUUCCUCGAGCAA: the nonsense suppression is at most 0.026.
The figure for CUCUCGGUAGCGAAAUUGUUUUAAGGCGCAAGACUUUAAUUUAUCACUACGAAAUCUUGAGAUCGGGCGUUCGACUCGCCCCCGGGAGAUUUUUUCCUCGAGCAA is at most 0.026; for CUCUCGGUAGCUAAGUUGGUUUAAGGCGCAGGACUUUAAUUUAUCACUACGAAAUCUUGAGAUCGGGCGUUCGACUGGCCCCCGGGAGAUUUUUUCCUCGAGCAA it is at most 0.026; for CUCUCGGUAGCUAAGUUGGUUUAAGGCGCAAGACUUUAAUUUAUCACUACGAAGUCUUGAGAUCGGGCGUUCGACUCGCCCCCGGGAGAUUUUUUCCUCGAGCAA it is 0.0372.
In the case of CUCUCGGUAGCUAAGUUGGUUUAAGGCGCAAGACUUUAAUUUAUCACUACGAACUCUUGAGAUCGGGCGUUCGACUCGCCCCCGGGAGAUUUUUUCCUCGAGCAA, the nonsense suppression is 0.0512.
The figure for CUCUCGGUAGCUAAGUUGGUUUAAGGCGCAAGACUUUAAUUUAUCACUACGAAUUCUUGAGAUCGGGCGUUCGACUCGCCCCCGGGAGAUUUUUUCCUCGAGCAA is 0.229.
Regarding CUCUCGGUAGCUGAGUUGGUUUAAGGCGCAAGACUUUAAUUUAUCACUACGAAAUCUUGAGAUCGGGCGUUCGACUCGCCCCCGGGAGAUUUUUUCCUCGAGCAA, the nonsense suppression came out at 0.153.
Turning to CUCUCGGUAGCUUAGUUGGUUUAAGGCGCAAGACUUUAAUUUAUCACUACGAAAUCUUGAGAUCGGGCGUUCGACUCGCCCCCGGGAGAUUUUUUCCUCGAGCAA, the nonsense suppression was found to be 0.626.
The same measure for CUCUCGGUAGCUCAGUUGGUUUAAGGCGCAAGACUUUAAUUUAUCACUACGAAAUCUUGAGAUCGGGCGUUCGACUCGCCCCCGGGAGAUUUUUUCCUCGAGCAA: 0.2; for CUCUCGGUAGCUAAGUUGGUUUAAGGCGGAAGACAUUAAUUUAUCACUACGAAAUCUUGAGAUCGGGCGUUCGACUCGCCCCCGGGAGAUUUUUUCCUCGAGCAA: at most 0.026.
For CUCUCGGUAGCUCAGUUGGCUUAAGGCGCAAGACUUUAAUUUAUCACUACGAAAUCUUGCGAUCGGGCGUUCGACUCGCCCCCGAGAGAUUUUUUCCUCGAGCAA, the nonsense suppression was at most 0.026.
CUCUCGGUAGCGAAGUUGGUUUAACGCGCAAGACUUUAAUUUAUCACUACGAAAUCUUGAGAUCGGGCGUUCGAAUCGCCCCCGGGAGAUUUUUUCCUCGAGCAA: the nonsense suppression was 0.482.
The same measure for CUCUCGGUAGCAAAGUUUGUUUAAGGCGCAAGACUUUAAUUUAUCACUACGAAAUCUUGAGAUCGGGCGCUCGACUCGCCCCCGGGAUAUUUUUUCCUCGAGCAA: at most 0.026; for CUCUCGGUAGCUAAGUUGGUUUAAGGCGCAGGACUUUAAUUUAUCACUACGAAAUCUUGAGAUCAGGCGUUCGACUCGCCCCCGGGAGAUUUUUUCCUCGAGCAA: at most 0.026; for CUCUCGGUAGCGAAGUUGGUUUAAGGUGCAAGACUUUAAUUUAUCACUACGAAAUCUUGAGAUCGGGCGUUCGACUCGCCCCCGGGAGAUUUUUUCCUCGAGCAA: at most 0.026.
The same measure for CUCUCGGUAGCGAAGUCGGUGUAAGGCGCAAGACUUUAAUUUAUCACUACGAAAUCUUGAGAUCGGGCGUUCGACUCGCCCCCGGGAGAUUUUUUCCUCGAGCAA: at most 0.026; for CUCUCGGUAGCUAAGUUGGUUUCAGGCGCAAGACUUUAAUUUAUCACUACGAAAUCUUGAGAUCGGGCGUUCGACUCCCCCCCGGGAGAUUUUUUCCUCGAGCAA: at most 0.026; for CUCUCGGUAGCUAAGUUGGUUUAUGGCGCAAGACUUUAAUUUAUCACUACGAAAUCUUGAGAUCGGGCGUGCGACUCGCCCCCGGGAGAUUUUUUCCUCGAGCAA: at most 0.026.
CUCUCGGUAGCAAAGUUGGUUUAAGGCGCAACACUUUAAUUUAUCACUACGAAAUCGUGAGAUCGGGCGUUCGACUCGCCCCCGGGAGAUUUUUUCCUCGAGCAA: the nonsense suppression is at most 0.026.
In the case of CUCUCGGUAGCGAAGUUGGUUUAAGGCGCAAGACUUUAAUUUAUCACUACGAAAUCUUGAGAUCGGGGUUUCGACUCGCCCCCGGGAGUUUUUUUCCUCGAGCAA, the nonsense suppression is 0.0702.
As for CUCUCGGUAGCUAAGUUGGUUUGAGGCGCAAGACUUUAAUUUAUCACUACGAAAUCUUGAGAUCGGGCGUUCGACUCGCCCCCGGGAGAUUUUUUCCUCGAGCAA, the nonsense suppression came out at 0.0776.
The figure for CUCUCGGUAGCGAAGUUGGUUUAAGGCGCAAGACUUUAAUUUAUCACUACGAAAUCUUGAGAUCGGGCGUGCGACUCGCCCCCGGGAGAUUUUUUCCUCGAGCAA is 0.859.
On to CUCUCGGUAGCGAAGUUGGUUUAAGGCGCAAGACUUUAAUUUAUCACUACGAAAUCUUGAGAUCGGGCGAUCGACUCGCCCCCGGGAGAUUUUUUCCUCGAGCAA, for which the nonsense suppression is at most 0.026.
The same measure for CUCUCGGUAGCGAAGUUGGUUUAAGGCGCAAGACUUUAAUUUAUCACUACGAAAUGUUGAGAUCAGGCGUUCGUCUCGCCCCCGGGAGAUUUUUUCCUCGAGCAA: at most 0.026; for CUCUCGGUAGCGAAGUUGGUUUAAGGCGCAAGUCUUUAAUUUAUCACUACGAAAUCUUGAGAUCGGGCGUUCGACUCGCCCCCGGGAGAUUUUUUCCUCGAGCAA: at most 0.026; for CUCUCGGUAGCUAAGUUGGUUUAAGGCGCAAGACUUUAAUUUAUCACUACGAAAUCUUGGGAUCGGGCGUUCGACUCGCCCCCGGGAGAUUUUUUCCUCGAGCAA: 0.406.
The same measure for CUCUCGGUAGCUAAGUUGGUUUAAGGCGCAAGACUUUAAUUUAUCACUACGAAAUCUUGUGAUCGGGCGUUCGACUCGCCCCCGGGAGAUUUUUUCCUCGAGCAA: 0.723.
Take CUCUCGGUAGCAAAGUUGGUUUAAGGCGCAAGACUUUAAUUUAUCACUACGAAAUCUUGAGAUCGGGCGUUCGACUCGCCCCCGGGAGGUUUUUUCCUCGAGCAA: the nonsense suppression was at most 0.026.
With CUCUCGGUAGCUUAGUUGGUUUAAGGCGCAAGACUUUAAUUUAUCACUACGAAAUCUUGAGAUCGGGCGUUCGACUCGUCCCCGGGAGAUUUUUUCCUCGAGCAA, the nonsense suppression worked out at 0.0331.
For the variant CUCUCGGUAGCUAAGUUGGUUUAAGGCGCAAGACUUUAAUUUAUCACUACGAAAUGUUGAGAUCGGGCGUUCGACUCGCCCCCGGGAGAUUUUUUCCUCGAGCAA, the nonsense suppression is at most 0.026.
Consider CUCUCGGUAGCUAAGUUGGUUUAAGGCGCAAGACUUUAAUUUAUCACUACGAAAUUUUGAGAUCGGGCGUUCGACUCGCCCCCGGGAGAUUUUUUCCUCGAGCAA, for which the nonsense suppression was at most 0.026.
CUCUCGGUAGCUAAGUUGGUUUAUGGCGCAAGACUUUAAUUUAUCACUACGAAAUCUUGAGAUCGGGCGUUCGACUCGCCCCCGGGAGAUUUUUUCCUCGAGCAA: the nonsense suppression stood at 0.118.
The figure for CUCUCGGUAGCAAAGUUGGUUUAAGGCGCAAGAUUUUAAUUUAUCACUACGAAAUCUUGAGAUCGGGCGUUCGACUCGCCCCCGGGAGAUUUUUUCCUCGAGCAA is 0.94; for CUCUCGGUAGCGAAGCUGGUUUGAGGCGCAAGACUUUAAUUUAUCACUACGAAAUCUUGAGAUCGGGCGUUCGACUCGCCCCCGGGAGAUUUUUUCCUCGAGCAA it is 0.207.
On to CUCUCGGUAGCUAAGUUGGUUUAAGGCGUAAGACUUUAAUUUAUCACUACGAAAUCUUGAGAUCGGGCGUUCGACUCGCCCCCGGGAGAUUUUUUCCUCGAGCAA, for which the nonsense suppression amounted to 0.206.
With CUCUCGGUAGCAAAGUUUGUUUAAGGCGCAAGACUUUAAUUUAUCACUACGAAAUCUUGAGAUCGAGCGCUCGACUGGCCCCUGGGAGAUUUUUUCCUCGAGCAA, the nonsense suppression was at most 0.026.
As to CUCUCGGUAGCAAAGUUGGUUUAAGGCGCAAGACAUUAAUUUAUCACUACGAAAUCUUGAGAUCGGGCGUUCGACUCGCCGCCGGGAGAUUUUUUCCUCGAGCAA, the nonsense suppression was at most 0.026.
For CUCUCGGUAGCAAAGUUGGUUUAAGGCGCAAGACUUUAAUUUAUCACUACGAAAUCUUGAGAUCGGGCGUUCGACUCACCCCCGGGAGAUUUUUUCCUCGAGCAA, the nonsense suppression is 0.045.
As to CUCUCGGUAGCUAAGUUGGUUUAAGGCGCAAGACUUUAAUUUAUCACUACGAAAUCUUGAGAUCGGGCGUUCGACUCGCCCCCGGGAGAUUUUUUCCUCGAGCAA, the nonsense suppression stood at 0.773.
CUCUCGGUAGCAAAGUUGGUUUAAGGCCCAGGACUUUAAUUUAUCACUACGAAAUCGUGAGAUCGGGCGUUCGACUCGCCCCCGGGAGAUUUUUUCCUCGAGCAA: the nonsense suppression was at most 0.026.
As for CUCUCGGUAGCUAAGUUGGUUUAAGGUGCAAGACUUUAAUUUAUCACUACGAAAUCUUGAGAUCGGGCGUUCGACUCGCCCCCGGGAGAUUUUUUCCUCGAGCAA, the nonsense suppression was 0.121.
The figure for CUCUCGGUAGCAAAGUUGGUUUAAGGCGCAAGACUUUAAUUUAUCACUACGAAAUCUUGAGAUCGGGCGUUCGACUAGCCCCCGGUAGAUUUUUUCCUCGAGCAA is at most 0.026; for CUCUCGGUAGCUAAGUUGGUUUAAGGCGCGAGACUUUAAUUUAUCACUACGAAAUCUUGAGAUCGGGCGUUCGACUCGCCCCCGGGAGAUUUUUUCCUCGAGCAA it is 0.363.
